pEC50: −log10 of the molar value. In brackets after ≈: the same amount, converted by molar mass. Activity calls are given as the source filed them. No cut-off for these calls is given here.
Columns and labels:
[1] = tested on: Respiratory syncytial virus; assay: Antiviral activity against respiratory syncytial virus A2 infected in human Hep2 cells assessed as reduction in virus-induced cytopathic effect after 5 days by MTT assay; format: functional, organism-based; conditions: A2, HEp-2, 120 h
How it was run: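 HEp2 cells (1.0 × 10⁴/well) infected at low moi (RSV A2 at moi 0.01) and added to serial compound dilutions; incubated 5 days at 37 °C, 5% CO₂. CPE read by MTT (1 mg/ml) metabolism after 2 h incubation.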

[2] = Lipophilicity, log D of the compound at pH 7.4 by chromatography; format: physicochemical; conditions: buffer
How it was run: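 Effective logD measured chromatographically on an LC-ABZ column, octanol-saturated mobile phase at pH 7.4.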

[3] = Kinetic solubility in isotonic phosphate buffer at pH 6.5 by nephelometry; format: physicochemical; conditions: read-out: Kinetic_solubility
How it was run: (§1)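 Compound dissolved in DMSO and added to 0.01 M HCl (pH 2) or pH 6.5 isotonic phosphate buffer, 1% final DMSO. Solubility range determined by nephelometry.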

[4] = Kinetic solubility in 0.01M HCl buffer at pH 2.0 by nephelometry; format: physicochemical; conditions: read-out: Kinetic_solubility; how it was run: as §1
[5] = tested on: Respiratory syncytial virus; assay: Antiviral activity against respiratory syncytial virus B1 infected in human Hep2 cells assessed as reduction in virus-induced cytopathic effect after 5 days by MTT assay; format: functional, organism-based; conditions: B1, HEp-2, 120 h
[6] = tested on: Respiratory syncytial virus; assay: Antiviral activity against respiratory syncytial virus Long infected in human Hep2 cells assessed as reduction in virus-induced cytopathic effect after 5 days by MTT assay; format: functional, organism-based; conditions: HEp-2, 120 h
[7] = Elimination half life in Sprague-Dawley rat at 8.8 mg/kg, iv; format: ADME, organism-based; design: dose 8.8 mg/kg, route intravenous; conditions: in vivo, read-out: beta t1/2 (converted)
[8] = tested on: Respiratory syncytial virus; assay: Resistance index, ratio of EC50 for drug resistant respiratory syncytial virus Long expressing F protein Q494L mutant to EC50 for wild type Respiratory syncytial virus Long
[9] = tested on: Respiratory syncytial virus; assay: Antiviral activity against respiratory syncytial virus A2 assessed as inhibition of early virus replication cycle by time of addition assay; format: functional, organism-based
[10] = tested on: Respiratory syncytial virus; assay: Antiviral activity against respiratory syncytial virus A2 by plaque reduction assay; format: functional, organism-based
[11] = Plasma clearance in Sprague-Dawley rat at 8.8 mg/kg, iv; format: ADME, organism-based; design: dose 8.8 mg/kg, route intravenous
[12] = Oral bioavailability in dog; format: ADME, organism-based, Canis lupus familiaris; conditions: in vivo
[13] = Oral bioavailability in Sprague-Dawley rat at 19 mg/kg; format: ADME, organism-based; conditions: in vivo
How it was run: (§2)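 Male Sprague Dawley rats, n = 2, oral dose as suspension in hydroxypropylmethylcellulose, in carboxymethylcellulose, or in 0.5% HPMC/0.5% benzyl alcohol/0.4% Tween80. Cmax (µM), T1/2 and F (%) derived from plasma levels.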

[14] = tested on: Respiratory syncytial virus; assay: Antiviral activity against respiratory syncytial virus A2 by yield reduction assay; format: functional, organism-based
[15] = Cmax in Sprague-Dawley rat at 19 mg/kg, po; format: ADME, organism-based; design: dose 19 mg/kg, route oral; conditions: in vivo; how it was run: as §2
[16] = tested on: Respiratory syncytial virus; assay: Resistance index, ratio of EC50 for drug resistant respiratory syncytial virus B1 expressing F protein L141F mutant to EC50 for wild type Respiratory syncytial virus B1; format: functional
[17] = tested on: Respiratory syncytial virus; assay: Resistance index, ratio of EC50 for VP-14637 resistant respiratory syncytial virus Long expressing F protein D489Y mutant to EC50 for wild type Respiratory syncytial virus Long
[18] = Apparent volume of distribution in Sprague-Dawley rat at 8.8 mg/kg, iv; format: ADME, organism-based; design: dose 8.8 mg/kg, route intravenous; conditions: in vivo, read-out: Vz
[19] = Elimination half life in Sprague-Dawley rat at 19 mg/kg, po; format: ADME, organism-based; design: dose 19 mg/kg, route oral; conditions: in vivo, read-out: beta t1/2 (converted); how it was run: as §2
[20] = tested on: Respiratory syncytial virus; assay: Potency shift index, ratio of EC50 for respiratory syncytial virus A2 infected in human Hep2 in presence of 1.5 mg/mL Alpha-1-acid glycoprotein to EC50 for respiratory syncytial virus A2 infected in human Hep2 in absence of Alpha-1-acid glycoprotein; format: functional
[21] = Cytotoxicity against human Hep2 cells assessed as reduction in cell viability after 5 days by MTT assay; format: cell-based, HEp-2
How it was run: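 Uninfected HEp2 cells (1.0 × 10⁴/well) exposed to serial compound dilutions for 5 days at 37 °C, 5% CO₂. Viability read by MTT (1 mg/ml) metabolism after 2 h incubation.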

[22] = Elimination half life in Sprague-Dawley rat at 3.1 mg/kg, iv; format: ADME, organism-based; design: dose 3.1 mg/kg, route intravenous; conditions: in vivo, read-out: beta t1/2 (converted)
How it was run: (§3)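 Male Sprague Dawley rats given one IV dose. 3.1 mg/kg: n = 1, in 40% propylene glycol, 10% ethanol and 0.4% Tween80 in water. 2.1 mg/kg: n = 2, in 20 mM citrate (pH 2.6) with 5% glucose and 10% DMSO. Total clearance, Vz and T1/2 derived from plasma levels.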

[23] = Cmax in Sprague-Dawley rat at 18 mg/kg, po; format: ADME, organism-based; design: dose 18 mg/kg, route oral; conditions: in vivo
How it was run: (§4)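 Male Sprague Dawley rats, n = 2, oral dose as suspension with carboxymethylcellulose. Cmax (µM), T1/2 and F (%) derived from plasma levels.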

[24] = Oral bioavailability in Sprague-Dawley rat at 18 mg/kg; format: ADME, organism-based; conditions: in vivo; how it was run: as §4
[25] = Total clearance in Sprague-Dawley rat at 3.1 mg/kg, iv; format: ADME, organism-based; design: dose 3.1 mg/kg, route intravenous; conditions: in vivo; how it was run: as §3
[26] = Apparent volume of distribution in Sprague-Dawley rat at 3.1 mg/kg, iv; format: ADME, organism-based; design: dose 3.1 mg/kg, route intravenous; conditions: in vivo, read-out: Vz; how it was run: as §3
[27] = Half life in Sprague-Dawley rat at 18 mg/kg, po; format: ADME, organism-based; design: dose 18 mg/kg, route oral; conditions: in vivo; how it was run: as §4
[28] = Elimination half life in Sprague-Dawley rat at 2 mg/kg, iv; format: ADME, organism-based; design: dose 2 mg/kg, route intravenous; conditions: in vivo, read-out: beta t1/2 (converted)
[29] = Apparent volume of distribution in Sprague-Dawley rat at 2 mg/kg, iv; format: ADME, organism-based; design: dose 2 mg/kg, route intravenous; conditions: in vivo, read-out: Vz
[30] = Plasma clearance in Sprague-Dawley rat at 2 mg/kg, iv; format: ADME, organism-based; design: dose 2 mg/kg, route intravenous

chromatographic logD [2] | solubility kinetic [3] [µg/mL] | solubility kinetic [4] [µg/mL] | Compound | pEC50 [1] | pEC50 [5] | pEC50 [6] | Ratio EC50 [20] | CC50 at 120 h [21] [nM] | other results
3 | 25 (≈ 54.1 µM) | > 100 | Cn1cc(C(=O)N2CCN3C(=O)c4ccncc4[C@@]32c2ccc(Cl)cc2)c(C(F)(F)F)n1 | 8.14 | 7.00 | 8.19 |  |  | 
 |  |  | O=C(c1cccs1)N1CCN2C(=O)c3ccncc3C12c1ccc(Cl)cc1 (racemic) | 6.89 |  |  | 12 | > 18000 | 
 |  |  | Cc1nnnn1N/C=C1\C=CC(=O)C(C(C2=C/C(=C/Nn3nnnc3C)C=CC2=O)c2ccc(O)cc2)=C1 (stereo not drawn) |  |  |  |  |  | Ratio EC50 [17]: >2174
 |  |  | Cn1cc(C(=O)N2CCN3C(=O)c4cc[n+]([O-])cc4[C@@]32c2ccc(Cl)cc2)c(C(F)(F)F)n1 | 8.00 |  |  |  | > 5000 | half-life [22]: 11 h; Cmax [23]: 9.3 µM; bioavailability [24]: 57%; clearance [25]: 2.2 mL/min/kg; Vd [26]: 2.1 L/kg; half-life [27]: 11 h
 |  |  | O=C(c1ccc(F)cc1)N1CCN2C(=O)c3cc[n+]([O-])cc3C12c1ccc(Cl)cc1 (racemic) |  |  |  |  |  | half-life [28]: 6.5 h; Vd [29]: 1.3 L/kg; clearance [30]: 2.4 mL/min/kg
 |  |  | O=C(c1cccnc1)N1CCN2C(=O)c3ccncc3C12c1ccc(Cl)cc1 (racemic) | 6.68 |  |  | 2.8 | > 51000 | 
 |  |  | O=C(c1csc(-c2cccnc2)n1)N1CCN2C(=O)c3ccncc3C12c1ccc(Cl)cc1 (racemic) | 7.60 |  |  | 10 | > 15000 | 
2.5 | > 100 | 50 (≈ 132 µM) | O=C(c1ccoc1)N1CCN2C(=O)c3ccncc3[C@]12c1ccc(Cl)cc1 | 8.00 | 7.07 | 7.49 |  |  | half-life [28]: 2.4 h; Vd [29]: 11 L/kg; bioavailability [13]: 35%; clearance [30]: 55 mL/min/kg; Cmax [15]: 0.77 µM; half-life [19]: 3.1 h

Compound | chromatographic logD [2] | solubility kinetic [3] [µg/mL] | solubility kinetic [4] [µg/mL] | pEC50 [1] | pEC50 [5] | pEC50 [6] | Ratio EC50 [20] | CC50 at 120 h [21] [nM] | other results
O=C(c1cccnc1)N1CCN2C(=O)c3ccncc3[C@]12c1ccc(Cl)cc1 [BTA-9881] | 2.1 | 50 (≈ 128 µM) | > 100 | 7.32 | 6.80 | 7.23 |  |  | half-life [7]: 4.5 h; Ratio EC50 [8]: 40; Activity [9]: Active; Activity [10]: Active; clearance [11]: 4.5 mL/min/kg; bioavailability [12]: 100%; bioavailability [13]: 100%; Activity [14]: Active; Cmax [15]: 23 µM; Ratio EC50 [16]: >100; Ratio EC50 [17]: >1800; Vd [18]: 1.7 L/kg; half-life [19]: 4.5 h

— ChEMBL document CHEMBL3393003, “1,2,3,9b-Tetrahydro-5H-imidazo[2,1-a]isoindol-5-ones as a new class of respiratory syncytial virus (RSV) fusion inhibitors. Part 2: identification of BTA9881 as a preclinical candidate” (Bioorg Med Chem Lett, 2015)
